# Assay results: publication PMC12100521 (Chemical Science, 2025)
# Several values for one entry are separate records, joined by “and”; a condition that tells them apart may be missing. Identical values can stand only once.
# Key:
# [1] = tested on: CYP125MRCA; test: UV-Vis spin-state; type: binding; settings: 30 °C, enzyme ~2 μM
# [2] = biological target: CYP125MRCA; test: UV-Vis difference-spectrum substrate titration; type: binding; settings: read-out: Kd (Hill model), Table 1
# [3] = tested on: CYP125MRCA; test: In vitro oxidation assay, spinach ferredoxin/ferredoxin reductase/NADPH, GC-MS; type: biochemical; settings: substrate 100 μM, enzyme 2 μM, 20 h, room temperature
# [4] = tested on: CYP125A1, CYP125A6 and CYP125A7; settings: cited from earlier work
# [5] = tested on: CYP125MRCAAlt; test: In vitro oxidation assay, spinach ferredoxin/ferredoxin reductase/NADPH, GC-MS; type: biochemical; settings: reconstituted spinach ferredoxin/reductase/NADPH system
# Method in brief: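 Enzyme (2 μM in the method text) and substrate (100 μM) were equilibrated 3 min at room temperature in oxygenated 50 mM Tris, pH 7.4. Added G6P (5 mM), G6PDH (0.7 U/mL), ferredoxin (4 μM), reductase (0.2 U/mL) and catalase (0.03 mg/mL), then NADPH (1 mM). Ran 20 h, quenched with HCl, octanoic acid internal standard, ethyl acetate extraction, BSTFA/TMCS derivatisation, products assigned by mass spectra and retention times.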
# [6] = tested on: CYP125A1; settings: cited from earlier work
# [7] = tested on: CYP125MRCAAlt; test: UV-Vis spin-state shift binding screen after imidazole treatment; settings: enzyme pre-treated with imidazole (~1.3 mM)
# [8] = biological target: CYP125A1; settings: read-out: Kd CYP125A1; cited from earlier work
# [9] = tested on: Mtb CYP125A1; settings: cited from earlier work
# [10] = tested on: CYP125MRCA; type: biochemical; settings: 1 : 1 mixture of substrates
# [11] = biological target: MmarCYP125A7; settings: cited from earlier work
SMILES,Substrate-induced shift of the Soret band (LS to HS) [1],Kd [2] [µM],Oxidation by CYP125MRCA (products by GC-MS) [3],Binding detected by shift back to HS peak [7],further results
CC(C)=CCC[C@@H](C)[C@H]1CC[C@H]2[C@@H]3CC=C4C[C@@H](O)CC[C@]4(C)[C@H]3CC[C@]12C [desmosterol],minimal perturbations of the heme centre,,,,
CC[C@H](/C=C/[C@@H](C)[C@H]1CC[C@H]2[C@@H]3CC=C4C[C@@H](O)CC[C@]4(C)[C@H]3CC[C@]12C)C(C)C [stigmasterol],complete shift of the Soret band to the high spin peak at ∼391 nm,2.04 ± 0.12,,,
CC(C)[C@@H](C)/C=C/[C@@H](C)[C@H]1CC[C@H]2C3=CC=C4C[C@@H](O)CC[C@]4(C)[C@H]3CC[C@]12C [ergosterol],minimal perturbations of the heme centre,,,,
"C=C1CC[C@H](O)C/C1=C/C=C1\CCC[C@]2(C)[C@@H]([C@H](C)CCCC(C)C)CC[C@@H]12 [vitamin D3, cholecalciferol]",complete shift in the Soret band to HS,1.6 ± 0.22,oxidised by CYP125MRCA into four hydroxylation products and one partially underivatised alcohol product,found to bind,Spectral shift in the Soret band [4]: does not induce a spectral shift in the Soret band; Oxidation by CYP125MRCAAlt (products by GC-MS) [5]: No 25- or 26-hydroxylation activity; Oxidation of vitamin D3 by CYP125A1 [6]: does not oxidise
CC(C)CCC[C@@H](C)[C@H]1CC[C@H]2[C@@H]3CC=C4C[C@@H](O)CC[C@]4(C)[C@H]3CC[C@]12C [cholesterol],completely shift the Soret band to ∼390 nm,2 ± 0.05,able to oxidise and 26-cholestenoic acid being the major product,found to bind,"Kd [8]: 0.11 ± 0.06 µM; Preference for cholesterol over sitosterol [9]: 1.8 fold; Oxidation by CYP125MRCAAlt (products by GC-MS) [5]: able to oxidise cholesterol, albeit with a lower efficiency and 26-hydroxycholesterol being the major product"
CC(C)CCC[C@@H](C)[C@H]1CC[C@H]2[C@@H]3[C@@H](O)C=C4C[C@@H](O)CC[C@]4(C)[C@H]3CC[C@]12C [7β-hydroxycholesterol],Complete or near-complete spin-state shifts,,,,
"CC(C)CCC[C@@H](C)[C@H]1CC[C@H]2[C@@H]3C[C@@H]4O[C@@]45C[C@@H](O)CC[C@]5(C)[C@H]3CC[C@]12C [5,6α-epoxycholesterol]",Complete or near-complete spin-state shifts,,,,
CC[C@H](CC[C@@H](C)[C@H]1CC[C@H]2[C@@H]3CCC4=CC(=O)CC[C@]4(C)[C@H]3CC[C@]12C)C(C)C [stigmast-4-en-3-one],complete shift of the Soret band to the high spin peak at ∼391 nm,1.61 ± 0.11,,found to bind,Preference for stigmast-4-en-3-one versus cholest-4-en-3-one [10]: 3.2 fold
CC(C)CCC[C@@H](C)[C@H]1CC[C@H]2[C@@H]3[C@H](O)C=C4C[C@@H](O)CC[C@]4(C)[C@H]3CC[C@]12C [7α-hydroxycholesterol],Complete or near-complete spin-state shifts,,,,
CC(C)CCC[C@@H](C)[C@H]1CC[C@H]2[C@@H]3C(=O)C=C4C[C@@H](O)CC[C@]4(C)[C@H]3CC[C@]12C [7-ketocholesterol],Complete or near-complete spin-state shifts,,,,
CC(C)CCC[C@@H](C)[C@H]1CC[C@H]2[C@@H]3CCC4=CC(=O)CC[C@]4(C)[C@H]3CC[C@]12C [cholest-4-en-3-one],completely shift the Soret band to ∼390 nm,0.85 ± 0.02,able to oxidise,found to bind,Kd [8]: 1.18 ± 0.11 µM; Kd [11]: 0.7 ± 0.4 µM
CC(C)[C@H](C)CC[C@@H](C)[C@H]1CC[C@H]2[C@@H]3CC=C4C[C@@H](O)CC[C@]4(C)[C@H]3CC[C@]12C [campesterol],complete shift of the Soret band to the high spin peak at ∼391 nm,4.19 ± 0.05,able to effectively oxidise,,
